In ChEMBL document CHEMBL1139303, “One-pot synthesis of 5-phenylimino, 5-thieno or 5-oxo-1,2,3-dithiazoles and evaluation of their antimicrobial and antitumor activity” (2009):
Converted amounts (≈) assume the structure as drawn. The source made the active and inactive calls. The calls are words filed in the database; no cut-off is given here.

Experiments:
Enterococcus faecalis = experiment: Antibacterial activity against Enterococcus faecalis CIP 103214 at 50 ug after 24 hrs by agar diffusion method; assay type: functional
In short: (§1)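 Bacteria pre-grown 24 h on nutritive agar (tryptone soy agar for E. faecalis, L. inocua) at 37 °C (30 °C for E. faecalis, L. inocua, B. cereus). Agar well diffusion with 50 µg compound in 80% DMSO; 80% DMSO alone as control. Inhibition zone diameter averaged from triplicate, scored 6-9, 9-12, >12 mm.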

MDA-MB-231 [1] = experiment: Antiproliferative activity against human MDA-MB-231 cells after 72 hrs by MTT assay; assay type: functional; settings: MDA-MB-231, 72 h
In short: (§2)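 5000 cells per well added to pre-equilibrated medium at 37 °C; compounds from 10^-3 M DMSO stocks, final 10^-5 M. After 72 h, MTT (5 g/L) for 4 h, formazan dissolved in DMSO, OD 550 nm. % growth inhibition vs 1% DMSO medium (0%) and 10% SDS lysis (100%); mean ± SEM, 24 measures, three independent experiments.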

Nakaseomyces glabratus = experiment: Antifungal activity against Candida glabrata DSM6425 at 50 ug after 24 hrs by agar diffusion method; assay type: functional
In short: (§3)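 Yeasts grown on yeast extract peptone dextrose medium at 30 °C for 24 h, then agar well diffusion with 50 µg compound in 80% DMSO; 80% DMSO alone as control. Averaged inhibition zone diameter from triplicate, scored 6-9, 9-12 or >12 mm.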

Candida tropicalis = experiment: Antifungal activity against Candida tropicalis DSM 1346 at 50 ug after 24 hrs by agar diffusion method; assay type: functional; in short: as §3
Candida albicans = experiment: Antifungal activity against Candida albicans ATCC 10231 at 50 ug after 24 hrs by agar diffusion method; assay type: functional; in short: as §3
MDA-MB-231 [2] = experiment: Antiproliferative activity against human MDA-MB-231 cells at 10 uM after 72 hrs by MTT assay; assay type: functional; settings: MDA-MB-231, 72 h; in short: as §2
Escherichia coli [3] = experiment: Antibacterial activity against Escherichia coli ATCC 25922 at 50 ug after 24 hrs by agar diffusion method; assay type: functional; in short: as §1
Staphylococcus aureus [4] = experiment: Antibacterial activity against Staphylococcus aureus ATCC 25923 at 50 ug after 24 hrs by agar diffusion method; assay type: functional; settings: for zone of inhibition at 50 µg/disc: Staphylococcus aureus, ATCC 25923, 24 h, read-out: IZ; in short: as §1
Klebsiella pneumoniae = experiment: Antibacterial activity against Klebsiella pneumoniae CIP 53153 at 50 ug after 24 hrs by agar diffusion method; assay type: functional, organism-based; in short: as §1
Bacillus cereus [5] = experiment: Antibacterial activity against Bacillus cereus at 50 ug after 24 hrs by agar diffusion method; assay type: functional; in short: as §1
Pseudomonas aeruginosa = experiment: Antibacterial activity against Pseudomonas aeruginosa ATCC 27853 at 50 ug after 24 hrs by agar diffusion method; assay type: functional, organism-based; in short: as §1
Listeria innocua = experiment: Antibacterial activity against Listeria innocua at 50 ug after 24 hrs by agar diffusion method; assay type: functional; in short: as §1
MCF7 = experiment: Antiproliferative activity against human MCF7 cells after 72 hrs by MTT assay; assay type: functional; settings: MCF7, 72 h; in short: as §2
Pichia kudriavzevii = experiment: Antifungal activity against Issatchenkia orientalis DSM6128 at 50 ug after 24 hrs by agar diffusion method; assay type: functional, organism-based; in short: as §3
Escherichia coli [6] = experiment: Antibacterial activity against Escherichia coli ATCC 25922 after 24 hrs by broth macrodilution method; assay type: functional; settings: ATCC 25922, 24 h
In short: (§4)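 Bacteria pre-grown 24 h on nutritive agar (tryptone soy agar for E. faecalis, L. inocua) at 37 °C (30 °C for E. faecalis, L. inocua, B. cereus). MIC and MBC determined by macro-dilution broth method; MBC = lowest concentration killing 99.99% of inoculum. Compounds in DMSO, max 2.13% solvent in cultures. Triplicate.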

Staphylococcus aureus [7] = experiment: Antibacterial activity against Staphylococcus aureus ATCC 25923 after 24 hrs by broth macrodilution method; assay type: functional; settings: ATCC 25923, 24 h; in short: as §4
Bacillus cereus [8] = experiment: Antibacterial activity against Bacillus cereus after 24 hrs by broth macrodilution method; assay type: functional; in short: as §4

Row | SMILES | Activity (Enterococcus faecalis) | GI50 (MDA-MB-231 [1]) [µM] | Activity (Nakaseomyces glabratus) | Activity (Candida tropicalis) | Activity (Candida albicans) | inhibition at 10 µM (MDA-MB-231 [2]) [%] | Activity (Escherichia coli [3]) | Activity (Staphylococcus aureus [4]) | Activity (Klebsiella pneumoniae) | Activity (Bacillus cereus [5]) | Activity (Pseudomonas aeruginosa) | Activity (Listeria innocua) | GI50 (MCF7) [µM] | Activity (Pichia kudriavzevii) | zone of inhibition at 50 µg/disc (Staphylococcus aureus [4]) [mm] | further results
1 | S=c1ssnc1-c1cccs1 | inactive | > 10 | inactive | inactive | inactive | 0 | inactive | inactive | inactive | inactive | inactive | inactive | > 10 | inactive |  | 
2 | O=c1ssnc1-c1ccccc1 | inactive | > 10 | inactive | inactive | inactive | 0 |  | inactive | inactive | inactive | inactive | inactive | > 10 | inactive |  | zone of inhibition at 50 µg/disc (Escherichia coli [3]; ATCC 25922, 24 h, read-out: IZ): 6 mm; MBC (Escherichia coli [6]): > 48 µg/mL; MIC (Escherichia coli [6]): > 48 µg/mL
3 | O=[N+]([O-])c1ccc(-c2nss/c2=N\c2ccccc2)cc1 | inactive | > 10 | inactive | inactive | inactive | 0 | inactive | inactive | inactive | inactive | inactive | inactive | 10 | inactive |  | 
4 | c1ccc(/N=c2\ssnc2-c2cccs2)cc1 | inactive | > 10 | inactive | inactive | inactive | 0 | inactive | inactive | inactive | inactive | inactive | inactive | > 10 | inactive |  | 
5 | Cc1nss/c1=N\c1ccccc1 | inactive | > 10 | inactive | inactive | inactive | 0 | inactive | inactive | inactive | inactive | inactive | inactive | > 10 | inactive |  | 
6 | S=c1ssnc1-c1ccccc1 | inactive | > 10 | inactive | inactive | inactive | 0 | inactive |  | inactive |  | inactive | inactive | > 10 | inactive | 12 | MBC (Staphylococcus aureus [7]): > 48 µg/mL; MIC (Staphylococcus aureus [7]): 32 µg/mL (≈ 151 µM); MBC (Bacillus cereus [8]): > 48 µg/mL; MIC (Bacillus cereus [8]): > 48 µg/mL; zone of inhibition at 50 µg/disc (Bacillus cereus [5]; read-out: IZ): 9 mm
7 | S=c1ssnc1-c1cc2ccccc2o1 | inactive | > 10 | inactive | inactive | inactive | 0 | inactive | inactive | inactive | inactive | inactive | inactive | > 10 | inactive |  | 
8 | Fc1ccc(-c2nss/c2=N\c2ccccc2)cc1 | inactive | > 10 | inactive | inactive | inactive | 0 | inactive | inactive | inactive | inactive | inactive | inactive | 10 | inactive |  | 
9 | c1ccc(/N=c2\ssnc2-c2ccccc2)cc1 | inactive | > 10 | inactive | inactive | inactive | 0 | inactive |  | inactive | inactive | inactive | inactive | 10 | inactive | 6 | 
10 | O=[N+]([O-])c1ccc(-c2nssc2=S)cc1 | inactive | > 10 | inactive | inactive | inactive | 0 | inactive |  | inactive | inactive | inactive | inactive | > 10 | inactive | 6 | 
11 | Cc1nssc1=S | inactive | > 10 | inactive | inactive | inactive | 0 | inactive |  | inactive | inactive | inactive | inactive | > 10 | inactive | 6 | MBC (Staphylococcus aureus [7]): > 48 µg/mL; MIC (Staphylococcus aureus [7]): 48 µg/mL (≈ 322 µM)
12 | c1ccc(/N=c2\ssnc2-c2cc3ccccc3o2)cc1 | inactive | > 10 | inactive | inactive | inactive | 0 | inactive | inactive | inactive | inactive | inactive | inactive | 10 | inactive |  | 
13 | Fc1ccc(-c2nssc2=S)cc1 | inactive | > 10 | inactive | inactive | inactive | 0 | inactive | inactive | inactive | inactive | inactive | inactive | > 10 | inactive |  | 
